Legend:
[1] = biological target: T1, Inhibitor of nuclear factor kappa-B kinase subunit beta (Homo sapiens) (UniProt O14920); assay: Inhibition of IKK-beta at 1 uM; values are per cent of control
T1 sequence (whole entry): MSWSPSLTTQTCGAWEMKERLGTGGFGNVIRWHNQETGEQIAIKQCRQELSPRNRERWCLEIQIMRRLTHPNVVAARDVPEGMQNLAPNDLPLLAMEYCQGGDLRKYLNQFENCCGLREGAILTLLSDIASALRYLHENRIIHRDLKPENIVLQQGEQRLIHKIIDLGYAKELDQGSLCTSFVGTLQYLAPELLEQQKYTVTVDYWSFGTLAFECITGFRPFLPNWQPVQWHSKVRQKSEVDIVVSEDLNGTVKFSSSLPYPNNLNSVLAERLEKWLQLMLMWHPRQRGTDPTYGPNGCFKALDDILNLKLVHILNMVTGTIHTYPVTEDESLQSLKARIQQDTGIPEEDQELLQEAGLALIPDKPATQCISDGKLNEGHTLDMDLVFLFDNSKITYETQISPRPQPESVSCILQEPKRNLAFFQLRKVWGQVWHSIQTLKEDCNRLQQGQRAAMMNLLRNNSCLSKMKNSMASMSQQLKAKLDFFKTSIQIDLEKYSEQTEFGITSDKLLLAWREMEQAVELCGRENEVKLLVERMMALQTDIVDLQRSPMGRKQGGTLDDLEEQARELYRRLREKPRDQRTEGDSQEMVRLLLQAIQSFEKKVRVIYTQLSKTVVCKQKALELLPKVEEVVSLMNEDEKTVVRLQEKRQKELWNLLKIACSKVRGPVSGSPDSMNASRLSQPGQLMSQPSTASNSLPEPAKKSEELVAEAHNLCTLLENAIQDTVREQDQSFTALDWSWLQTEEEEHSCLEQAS

[2] = biological target: Fibroblast growth factor receptor 4 (Homo sapiens) (UniProt P22455); assay: Inhibition of FGFR4 at 0.1 uM; values are per cent of control
[3] = biological target: T2, Serine/threonine-protein kinase TBK1 (Homo sapiens) (UniProt Q9UHD2); assay: Inhibition of TBK1 at 0.1 uM; values are per cent of control
T2 sequence (whole entry): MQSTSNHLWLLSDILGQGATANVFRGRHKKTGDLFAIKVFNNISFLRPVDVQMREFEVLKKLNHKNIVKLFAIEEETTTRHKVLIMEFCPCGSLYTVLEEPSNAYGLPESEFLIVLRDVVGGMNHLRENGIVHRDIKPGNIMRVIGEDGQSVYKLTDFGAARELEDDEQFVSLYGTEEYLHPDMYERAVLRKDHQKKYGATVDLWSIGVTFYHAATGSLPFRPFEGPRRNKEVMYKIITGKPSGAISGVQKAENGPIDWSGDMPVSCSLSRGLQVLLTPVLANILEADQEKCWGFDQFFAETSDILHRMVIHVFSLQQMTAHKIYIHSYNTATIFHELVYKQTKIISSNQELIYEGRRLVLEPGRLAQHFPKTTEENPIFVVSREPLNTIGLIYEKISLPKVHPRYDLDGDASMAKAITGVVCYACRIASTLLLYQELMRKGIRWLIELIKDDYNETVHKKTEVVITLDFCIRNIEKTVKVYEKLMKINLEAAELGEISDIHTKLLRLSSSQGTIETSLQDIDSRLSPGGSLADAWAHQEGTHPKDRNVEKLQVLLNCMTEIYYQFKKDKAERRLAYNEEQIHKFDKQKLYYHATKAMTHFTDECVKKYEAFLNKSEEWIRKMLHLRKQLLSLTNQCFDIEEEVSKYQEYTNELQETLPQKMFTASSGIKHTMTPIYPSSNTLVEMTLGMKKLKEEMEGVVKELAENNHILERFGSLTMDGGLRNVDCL

[4] = biological target: MAP kinase-activated protein kinase 2 (Homo sapiens) (UniProt P49137); assay: Inhibition of MAPKAP-K2 at 1 uM
[5] = biological target: Proto-oncogene tyrosine-protein kinase Src (Homo sapiens) (UniProt P12931); assay: Inhibition of c-SRC at 1 uM; values are per cent of control
[6] = biological target: Insulin receptor (Homo sapiens) (UniProt P06213); assay: Inhibition of IR at 0.1 uM; values are per cent of control
[7] = biological target: Mitogen-activated protein kinase 8 (Homo sapiens) (UniProt P45983); assay: Inhibition of JNK1a1 at 0.1 uM; values are per cent of control
[8] = biological target: Interleukin-1 receptor-associated kinase 1 (Homo sapiens) (UniProt P51617); assay: Inhibition of IRAK1 at 1 uM
Procedure, shortened: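 Single-point profiling in a panel of 108 kinases. Each selected inhibitor was tested at two concentrations, 0.1 and 1.0 micromolar. Values are reported as inhibition at each concentration.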

[9] = biological target: Myosin light chain kinase, smooth muscle (Homo sapiens) (UniProt Q15746); assay: Inhibition of MLCK at 0.1 uM; values are per cent of control
[10] = biological target: Myosin light chain kinase, smooth muscle (Homo sapiens) (UniProt Q15746); assay: Inhibition of MLCK at 1 uM; values are per cent of control
[11] = biological target: T3, Mitogen-activated protein kinase 12 (Homo sapiens) (UniProt P53778); assay: Inhibition of SAPK3 at 0.1 uM; values are per cent of control
T3 sequence (whole entry): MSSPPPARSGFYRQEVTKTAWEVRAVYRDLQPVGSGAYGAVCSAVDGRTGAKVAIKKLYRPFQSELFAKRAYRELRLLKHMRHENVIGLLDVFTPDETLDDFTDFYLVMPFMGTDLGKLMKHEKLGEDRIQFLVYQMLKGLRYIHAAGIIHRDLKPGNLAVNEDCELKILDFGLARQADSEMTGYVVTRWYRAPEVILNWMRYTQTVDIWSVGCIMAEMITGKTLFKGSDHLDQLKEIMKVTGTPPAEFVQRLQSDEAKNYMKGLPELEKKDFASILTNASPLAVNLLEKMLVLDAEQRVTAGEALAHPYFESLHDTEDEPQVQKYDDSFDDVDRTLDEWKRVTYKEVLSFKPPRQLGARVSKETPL

Myosin light chain kinase, smooth muscle (Homo sapiens), sequence (Q15746 whole entry): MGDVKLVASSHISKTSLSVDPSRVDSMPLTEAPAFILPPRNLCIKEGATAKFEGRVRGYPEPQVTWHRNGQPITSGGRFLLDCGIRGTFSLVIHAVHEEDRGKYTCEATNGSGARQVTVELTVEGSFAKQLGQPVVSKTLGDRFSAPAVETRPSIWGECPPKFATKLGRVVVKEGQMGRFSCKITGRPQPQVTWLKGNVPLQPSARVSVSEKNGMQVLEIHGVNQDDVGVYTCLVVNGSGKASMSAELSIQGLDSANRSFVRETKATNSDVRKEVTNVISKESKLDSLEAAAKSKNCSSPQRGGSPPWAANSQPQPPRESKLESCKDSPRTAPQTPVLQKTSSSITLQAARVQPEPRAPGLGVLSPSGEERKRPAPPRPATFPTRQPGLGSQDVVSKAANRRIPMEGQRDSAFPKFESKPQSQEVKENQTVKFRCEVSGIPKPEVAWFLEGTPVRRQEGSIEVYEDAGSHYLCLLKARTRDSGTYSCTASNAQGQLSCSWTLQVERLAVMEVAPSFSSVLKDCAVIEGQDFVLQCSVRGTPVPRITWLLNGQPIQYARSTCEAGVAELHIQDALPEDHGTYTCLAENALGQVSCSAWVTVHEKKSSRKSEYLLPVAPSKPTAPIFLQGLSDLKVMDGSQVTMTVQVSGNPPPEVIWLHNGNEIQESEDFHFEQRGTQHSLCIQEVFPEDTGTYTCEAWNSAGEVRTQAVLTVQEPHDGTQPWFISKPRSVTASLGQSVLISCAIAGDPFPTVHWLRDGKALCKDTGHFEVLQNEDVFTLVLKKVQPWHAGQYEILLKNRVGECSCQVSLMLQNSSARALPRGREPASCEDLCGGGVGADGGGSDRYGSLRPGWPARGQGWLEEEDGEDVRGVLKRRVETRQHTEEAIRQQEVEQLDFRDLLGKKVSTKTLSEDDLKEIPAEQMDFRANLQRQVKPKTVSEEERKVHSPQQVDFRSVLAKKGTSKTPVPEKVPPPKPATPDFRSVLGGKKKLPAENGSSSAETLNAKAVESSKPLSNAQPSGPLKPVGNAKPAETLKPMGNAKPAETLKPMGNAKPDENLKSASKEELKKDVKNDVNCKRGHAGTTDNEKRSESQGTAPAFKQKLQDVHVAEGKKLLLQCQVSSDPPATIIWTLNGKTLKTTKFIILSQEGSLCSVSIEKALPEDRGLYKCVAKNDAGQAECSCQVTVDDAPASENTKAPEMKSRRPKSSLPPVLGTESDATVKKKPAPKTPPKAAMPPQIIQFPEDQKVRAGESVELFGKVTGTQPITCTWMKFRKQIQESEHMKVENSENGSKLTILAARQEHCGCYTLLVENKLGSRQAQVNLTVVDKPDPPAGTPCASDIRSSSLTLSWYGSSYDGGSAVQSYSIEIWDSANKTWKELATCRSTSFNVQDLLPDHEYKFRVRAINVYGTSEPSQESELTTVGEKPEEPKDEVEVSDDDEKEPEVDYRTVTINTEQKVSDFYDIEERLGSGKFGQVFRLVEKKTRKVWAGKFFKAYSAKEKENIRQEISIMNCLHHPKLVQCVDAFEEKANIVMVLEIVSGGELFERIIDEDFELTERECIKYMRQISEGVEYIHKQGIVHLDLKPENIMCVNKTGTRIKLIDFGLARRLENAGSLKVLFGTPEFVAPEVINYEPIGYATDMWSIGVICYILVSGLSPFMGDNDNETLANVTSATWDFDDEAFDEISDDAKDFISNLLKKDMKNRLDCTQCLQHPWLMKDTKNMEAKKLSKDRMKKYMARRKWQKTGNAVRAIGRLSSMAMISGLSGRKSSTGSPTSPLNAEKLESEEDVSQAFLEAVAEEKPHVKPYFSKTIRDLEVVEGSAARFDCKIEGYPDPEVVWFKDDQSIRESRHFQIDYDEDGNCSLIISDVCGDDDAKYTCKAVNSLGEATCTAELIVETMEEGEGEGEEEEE
Fibroblast growth factor receptor 4 (Homo sapiens), sequence (P22455 22-802 limits assumed): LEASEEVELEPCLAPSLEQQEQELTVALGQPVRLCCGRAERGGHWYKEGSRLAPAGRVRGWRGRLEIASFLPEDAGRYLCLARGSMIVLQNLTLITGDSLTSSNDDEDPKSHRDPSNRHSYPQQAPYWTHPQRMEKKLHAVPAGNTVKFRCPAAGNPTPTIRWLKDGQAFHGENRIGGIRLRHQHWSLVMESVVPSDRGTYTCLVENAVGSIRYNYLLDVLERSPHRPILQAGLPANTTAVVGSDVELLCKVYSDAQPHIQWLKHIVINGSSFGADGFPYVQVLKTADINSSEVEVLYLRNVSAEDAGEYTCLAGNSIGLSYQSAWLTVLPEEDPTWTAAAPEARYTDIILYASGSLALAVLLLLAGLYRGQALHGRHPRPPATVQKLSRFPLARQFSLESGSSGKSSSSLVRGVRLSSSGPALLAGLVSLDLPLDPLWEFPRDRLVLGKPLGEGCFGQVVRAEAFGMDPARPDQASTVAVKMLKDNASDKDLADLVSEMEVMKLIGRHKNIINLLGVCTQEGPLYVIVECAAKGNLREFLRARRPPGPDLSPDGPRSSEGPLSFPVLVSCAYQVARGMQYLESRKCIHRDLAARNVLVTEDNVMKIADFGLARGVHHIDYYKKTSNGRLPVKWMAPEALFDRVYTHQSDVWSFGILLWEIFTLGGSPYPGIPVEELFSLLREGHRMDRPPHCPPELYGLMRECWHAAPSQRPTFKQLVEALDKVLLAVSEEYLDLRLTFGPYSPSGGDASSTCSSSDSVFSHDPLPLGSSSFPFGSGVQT
MAP kinase-activated protein kinase 2 (Homo sapiens), sequence (P49137 whole entry, looked up): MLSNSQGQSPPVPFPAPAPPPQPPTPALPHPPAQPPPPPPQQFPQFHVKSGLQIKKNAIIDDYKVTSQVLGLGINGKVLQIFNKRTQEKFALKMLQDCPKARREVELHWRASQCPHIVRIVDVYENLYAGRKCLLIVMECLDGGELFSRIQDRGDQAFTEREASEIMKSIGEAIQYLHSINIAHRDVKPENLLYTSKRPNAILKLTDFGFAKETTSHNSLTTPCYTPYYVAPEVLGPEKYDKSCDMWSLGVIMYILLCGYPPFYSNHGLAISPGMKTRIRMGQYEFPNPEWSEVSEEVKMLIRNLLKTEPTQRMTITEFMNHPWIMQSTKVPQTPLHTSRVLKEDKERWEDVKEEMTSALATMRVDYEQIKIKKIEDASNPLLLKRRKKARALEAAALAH
Insulin receptor (Homo sapiens), sequence (P06213 28-758 limits assumed): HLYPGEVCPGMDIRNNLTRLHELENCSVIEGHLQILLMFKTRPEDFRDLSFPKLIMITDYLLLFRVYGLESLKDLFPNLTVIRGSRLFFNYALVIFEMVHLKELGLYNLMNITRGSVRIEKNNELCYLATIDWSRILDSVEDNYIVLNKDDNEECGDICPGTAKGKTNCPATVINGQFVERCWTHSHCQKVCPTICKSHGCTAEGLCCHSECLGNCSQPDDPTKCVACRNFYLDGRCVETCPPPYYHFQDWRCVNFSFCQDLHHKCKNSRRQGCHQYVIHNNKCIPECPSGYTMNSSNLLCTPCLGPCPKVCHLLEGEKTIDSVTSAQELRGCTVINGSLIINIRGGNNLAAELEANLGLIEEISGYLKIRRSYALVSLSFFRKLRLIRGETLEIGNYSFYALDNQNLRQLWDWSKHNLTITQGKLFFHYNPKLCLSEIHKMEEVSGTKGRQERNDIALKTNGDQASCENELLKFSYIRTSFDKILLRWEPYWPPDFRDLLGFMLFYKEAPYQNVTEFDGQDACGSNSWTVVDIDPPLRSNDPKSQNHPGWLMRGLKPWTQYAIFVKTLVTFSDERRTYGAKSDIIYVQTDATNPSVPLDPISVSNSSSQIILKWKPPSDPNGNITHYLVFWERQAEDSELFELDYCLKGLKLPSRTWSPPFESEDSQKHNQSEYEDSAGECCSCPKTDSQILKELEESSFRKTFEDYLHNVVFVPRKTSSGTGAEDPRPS
Insulin receptor (Homo sapiens), sequence (P06213 763-1382 limits assumed): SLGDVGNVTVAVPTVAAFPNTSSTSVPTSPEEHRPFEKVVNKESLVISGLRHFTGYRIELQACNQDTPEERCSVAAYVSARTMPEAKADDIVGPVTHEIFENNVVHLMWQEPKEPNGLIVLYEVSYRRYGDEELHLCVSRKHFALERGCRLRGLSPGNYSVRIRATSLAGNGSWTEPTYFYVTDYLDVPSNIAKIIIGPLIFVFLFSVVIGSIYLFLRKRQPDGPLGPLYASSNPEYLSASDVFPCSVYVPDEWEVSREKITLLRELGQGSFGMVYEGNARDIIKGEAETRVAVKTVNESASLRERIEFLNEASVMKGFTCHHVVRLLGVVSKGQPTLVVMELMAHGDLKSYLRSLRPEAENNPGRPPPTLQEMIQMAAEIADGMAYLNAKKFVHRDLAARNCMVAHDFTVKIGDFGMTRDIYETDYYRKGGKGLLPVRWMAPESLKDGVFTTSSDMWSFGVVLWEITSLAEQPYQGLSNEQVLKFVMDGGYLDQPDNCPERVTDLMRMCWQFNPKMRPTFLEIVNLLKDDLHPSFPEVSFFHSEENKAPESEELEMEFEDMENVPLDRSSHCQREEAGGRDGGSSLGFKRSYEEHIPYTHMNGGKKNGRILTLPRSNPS
Proto-oncogene tyrosine-protein kinase Src (Homo sapiens), sequence (P12931 2-536 limits assumed): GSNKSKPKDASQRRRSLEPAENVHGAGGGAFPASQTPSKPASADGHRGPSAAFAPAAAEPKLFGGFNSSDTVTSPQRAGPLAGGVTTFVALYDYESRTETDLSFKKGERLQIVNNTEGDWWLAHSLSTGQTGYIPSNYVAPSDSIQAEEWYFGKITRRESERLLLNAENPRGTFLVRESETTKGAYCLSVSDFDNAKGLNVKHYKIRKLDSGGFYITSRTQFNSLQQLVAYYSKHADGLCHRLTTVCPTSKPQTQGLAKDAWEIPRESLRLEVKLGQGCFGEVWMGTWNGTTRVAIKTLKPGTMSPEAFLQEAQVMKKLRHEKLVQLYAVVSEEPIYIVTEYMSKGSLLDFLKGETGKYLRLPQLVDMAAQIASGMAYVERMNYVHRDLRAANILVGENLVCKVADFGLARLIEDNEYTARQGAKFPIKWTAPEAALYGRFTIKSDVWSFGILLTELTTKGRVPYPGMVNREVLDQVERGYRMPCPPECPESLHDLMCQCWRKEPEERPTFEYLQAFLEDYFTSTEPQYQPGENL

residual activity [1]	residual activity [2]	residual activity [3]	inhibition [4]	residual activity [5]	residual activity [6]	residual activity [7]	inhibition [8]	residual activity [9]	residual activity [10]	residual activity [11]	Compound
76%	63%	19%	48%	5%	93%	101%	7%	86%	44%	92%	Cc1ccc2cc(-c3n[nH]c4ccc(NC5CCNC5)cc34)[nH]c2c1 (configuration not stated)
102%	65%	53%	93%	1%	93%	83%	9%	89%	63%	104%	Cc1ccc2cc(-c3n[nH]c4ccc(NC5CCN(Cc6ccccc6)CC5)cc34)[nH]c2c1
